pIC50: −log10 of the molar value. Activity calls are given as the source filed them.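 The calls were made as follows: active = mean IC50 of 20 µM or lower in the 24 hour cytotoxicity test; inactive = the rest.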
test system: CHO-XBP1 cytotoxicity, ATPlite luminescence, 24 h; assay: CHO-XBP1 cell viability loss – 24 h exposure, ATPlite luminescence, cytotoxicity control for UPR apoptotic arm activator project, SAR follow-up (AID 588558)
Procedure, shortened: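 System: CHO-XBP1 cells (Chinese hamster ovary XBP1 reporter line) / Quantity: 1000 CHO-XBP1 cells per well / Medium: F12 with 10% FBS / Doses: compound dose series, final DMSO at most 1% / Schedule: 24 h compound exposure at 37 °C / Detection: ATPLite 1-Step luminescence after 10 min at room temperature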

| Compound | pIC50 | IC50 |
| --- | --- | --- |
| O=C(Nc1ccc(S(=O)(=O)N2CCCC2)cc1)c1ccc([N+](=O)[O-])o1 | 4.72 |  |
| O=C(Nc1nc2cc(F)ccc2s1)c1ccccn1 | 5.90 |  |
| O=C(Nc1ccc(S(=O)(=O)N2CCC3(CCCCC3)CC2)cc1)c1ccc([N+](=O)[O-])o1 | 5.04 |  |
| O=C(Nc1ccc(S(=O)(=O)N2CCC(F)CC2)cc1)c1ccc([N+](=O)[O-])o1 |  | 24700 nM (inactive) |
| O=C(Nc1nc2c(Cl)cc(Cl)cc2s1)c1ccccn1 | 5.06 |  |
| O=C(Nc1nc2cccc(F)c2s1)c1ccccn1 | 5.75 |  |
| O=C(Nc1ccc(S(=O)(=O)N2CCC(O)CC2)cc1)c1ccc([N+](=O)[O-])o1 |  | 27900 nM (inactive) |
| CC1CCN(S(=O)(=O)c2ccc(NC(=O)c3ccc([N+](=O)[O-])o3)cc2)CC1 |  | 32200 nM (inactive) |
| O=C(Nc1ccc(S(=O)(=O)c2ccccc2)cc1)c1ccc([N+](=O)[O-])o1 | 4.73 |  |
| O=C(Nc1nc2c(F)cccc2s1)c1ccccn1 | 5.85 |  |
| O=C(Nc1nc2ccc(F)c(F)c2s1)c1ccccn1 | 5.92 |  |
| O=C(Nc1ccc(S(=O)(=O)N2CCC(Cl)CC2)cc1)c1ccc([N+](=O)[O-])o1 |  | > 80000 nM (inactive) |
| O=C(Nc1nc2cc(F)c(F)cc2s1)c1ccccn1 | 5.74 |  |
| CC(C)(C)C1CCN(S(=O)(=O)c2ccc(NC(=O)c3ccc([N+](=O)[O-])o3)cc2)CC1 | 5.57 |  |
| O=C(Nc1ccc(S(=O)(=O)N2CCOCC2)cc1)c1ccc([N+](=O)[O-])o1 |  | 32300 nM (inactive) |
| O=C(Nc1nc2c(F)c(F)ccc2s1)c1ccccn1 | 5.87 |  |
| O=C(Nc1ccc(S(=O)(=O)N2CCCCC2)cc1)c1ccc([N+](=O)[O-])o1 |  | > 80000 nM (inactive) |
| O=C(Nc1ccc(S(=O)(=O)N2CCNCC2)cc1)c1ccc([N+](=O)[O-])o1 |  | > 80000 nM (inactive) |
| O=C(Nc1nc2cc(F)cc(F)c2s1)c1ccccn1 | 5.98 |  |
| CC1CN(S(=O)(=O)c2ccc(NC(=O)c3ccc([N+](=O)[O-])o3)cc2)CC(C)O1 (stereo not given) |  | 34900 nM (inactive) |
| O=C(Nc1ccc(S(=O)(=O)C2CCOCC2)cc1)c1ccc([N+](=O)[O-])o1 |  | 37600 nM (inactive) |
| CC1(C)CCN(S(=O)(=O)c2ccc(NC(=O)c3ccc([N+](=O)[O-])o3)cc2)CC1 | 4.74 |  |
| O=C(Nc1nc2ccc(C(F)(F)F)cc2s1)c1ccccn1 | 6.01 |  |
| O=C(Nc1ccc(S(=O)(=O)N2CCOCC2)cc1)c1ccc([N+](=O)[O-])s1 |  | > 80000 nM (inactive) |
| O=C(Nc1ccc(S(=O)(=O)C2CCCCC2)cc1)c1ccc([N+](=O)[O-])o1 |  | 22100 nM (inactive) |
| O=C(Nc1nc2c(F)cc(F)cc2s1)c1ccccn1 | 5.80 |  |
| Cc1cc(C)c2nc(NC(=O)c3ccccn3)sc2c1 | 5.43 |  |
| O=C(Nc1nc2c(F)ccc(F)c2s1)c1ccccn1 | 5.97 |  |
| O=C(Nc1nc2ccc(F)cc2s1)c1ccccn1 | 5.70 |  |
| O=C(Nc1nc2ccc(Cl)cc2s1)c1ccccn1 | 5.87 |  |

Reference: PubChem BioAssay AID588558 (Sanford-Burnham Center for Chemical Genomics, 2011)
